The nature of this data set: Toxicity liver stage against HepG2, at 10uM. The data set is classed as cell-based. Also on record: test concentration 10 uM, cell line HepG2-A16-CD81EGFP. To be noted: human, HepG2-A16-CD81EGFP cells; read-out: INHIBITION
In short, it runs like this:
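Uninfected HepG2-A16-CD81EGFP cells, 3 × 10^3 per well, 1536-well, plated on prespotted compound at 10 μM final, parasite-free screening media added to match infected plates; puromycin 10 μM positive, DMSO 0.5% negative; run in parallel with 48 h PbLuc assay at 37 °C, 5% CO2; viability by CellTiter-Glo luminescence, normalized to controls.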

The structures appear in SMILES notation.

On to `Cc1ccsc1CCNC(=O)CCC1CCCCN1C` (stereo unspecified), for which the cytotoxicity at 10 µM is -3.13%.
Then `CCC(C)n1cnc(S(=O)(=O)N(Cc2cccnc2)C(C)C)c1` (stereo unspecified), with 0.075%.
Then `CCOC(C)C(=O)NCc1cccc(CN2CCCCCC2)c1` (stereo unspecified), with 15.5%; and `CCCn1ccc(C(=O)N2CCC(C)CC2)n1`, with -7.01%.
Consider `Cc1cccc(CN2CCC(n3cc(CCO)nn3)CC2)c1C`, for which the cytotoxicity at 10 µM was found to be 0.636%.
On to `COc1cccc2c1OCC(NC(=O)NC1CCN(C3CC3)CC1)C2` (stereo unspecified), for which the cytotoxicity at 10 µM is -10.7%.
Turning to `F[C@@H]1CN(CC2CC2)C[C@@H]1OCc1nc2ccccc2[nH]1`, the cytotoxicity at 10 µM was -1.34%.
Then `CC(=O)Nc1cccc2c1ccn2CC(=O)Nc1nc[nH]n1`, with -0.79%; and `CC(c1ccncc1)N(C)S(C)(=O)=O` (stereo unspecified), with 1.18%; and `CNS(=O)(=O)c1ccc(CNC(=O)N2CCOC(C)C2)cc1` (stereo unspecified), with 9.15%.
To `Cc1cccc(CN2CCC3(CC2)CC(c2cccnc2)C(=O)N3C)n1` (stereo unspecified) belongs 7.53%.
To `O=C(Cc1ccc2c(c1)CCO2)N1CCCC1c1noc(C2CC2)n1` (stereo unspecified) belongs -7.71%.
For the compound `COc1cccc(OCC2CCCN(Cc3ncc[nH]3)C2)c1` (stereo unspecified), the cytotoxicity at 10 µM amounted to 4.97%.
As to `Cc1ccc(S(=O)(=O)N2CCOCC2C(N)=O)c(F)c1` (stereo unspecified), the cytotoxicity at 10 µM is -5.22%.
`O=C(O)CCc1cccc(C2CCCN2Cc2cccc(Cl)c2)n1` (stereo unspecified): the cytotoxicity at 10 µM is -22.6%.
To `COc1ccc(CN2C[C@@H](CN(C)C)[C@@H](CO)C2)c(Cl)c1OC` belongs -8.44%; to `CCN(CCc1ccccc1)Cn1nc(C)c2c(C)onc2c1=O`, -5.18%.
To `COc1ccccc1CN(CCCn1ccnc1)CC1CCOC1` (stereo unspecified) belongs 11%; to `CC(C)N(Cc1ccccc1)C(=O)NCCNC(=O)c1cccnc1`, -1.66%; to `O=C(NC1CC1)c1cc(C2CCCN(Cc3ccccn3)C2)no1` (stereo unspecified), -31.9%.
In the case of `CC(C)[C@@H]1CN(C(=O)CN(C)Cc2ccc(F)cc2)C[C@H]1C(=O)O`, the cytotoxicity at 10 µM came out at 1.74%.
Then `Cc1cc(=O)n2c(n1)SCC2CC(=O)NCc1cc(-c2ccco2)on1` (stereo unspecified), with -15.6%; and `O=C(NCc1ccccn1)NCC(O)c1ccccc1C(F)(F)F` (stereo unspecified), with -0.36%; and `CN(C)CCN(Cc1ccc(Cl)cc1)C(=O)c1cnccn1`, with -1.85%.
Then `COc1ccc2c(O)c(NC(=O)NCC3CC3)cnc2c1`, with -0.799%; and `Cc1cc2cc(C(=O)N[C@@H]3CC[C@@H](N4CCCC4)[C@@H]3O)ccc2o1`, with -4.72%.
Turning to `CC(C)c1[nH]c2ncccc2c1CN1CCOCC1`, the cytotoxicity at 10 µM is 0.752%.
To `Cc1cccc(C(=O)N2CC[C@@H]3[C@H]2CCC(=O)N3c2ccccc2)n1` belongs -94.8%; to `CCn1nc(C)cc1C(=O)N1C[C@H]2CCC[C@@]2(COc2ccccn2)C1`, 0.529%.
Regarding `COC(=O)c1sc2cccc(F)c2c1CNC(=O)C1CCCO1` (stereo unspecified), the cytotoxicity at 10 µM was -13.5%.
As for `O=C(c1c2c(NCC3CC3)ncnc2n2ccccc12)N1CCCC1`, the cytotoxicity at 10 µM was 9.31%.
To `O=C(CCN1CCCCO1)NCc1cn2c(n1)SCC2` belongs 6.49%; to `O=C1C(N2CCOC3(CCCC3)C2)CCN1C1CC1` (stereo unspecified), 9.4%; to `CN(C)S(=O)(=O)N1C[C@H]2CCC[C@@]2(COCC2CC2)C1`, 6.13%.
Then `Cc1ccc(NC(=O)CCc2cnn(C)c2)cc1F`, with -1.69%; and `O=C(c1cnc(-c2ccco2)s1)N1CCCCC1Cn1cccn1` (stereo unspecified), with -5.83%.
Take `CC(C)c1noc(CN2CCN(C(=O)c3ccccc3F)CC2)n1`: the cytotoxicity at 10 µM is -8.08%.
Regarding `CN(c1ncccc1C#N)C1CCN(CCc2ccncc2)CC1`, the cytotoxicity at 10 µM stood at 28.7%.
Then `C=C(C)COc1cccc(CNC(CC)c2ccnn2C)c1` (stereo unspecified), with -4.21%; and `O=C(CSc1ccc(Br)cc1)NS(=O)(=O)c1ccc2c(c1)OCCO2`, with -5.51%; and `COc1ccc(C)cc1S(=O)(=O)N[C@H]1CN(C(C)=O)C[C@@H]1C1CC1`, with -3.64%.
Take `Cc1ccccc1CN1CCC2(CCCN2C(=O)C(C)C)CC1`: the cytotoxicity at 10 µM was 11.7%.
In the case of `Cc1cc(=O)[nH]c(SCC(=O)N(C)CC2Cc3ccccc3CN2C)n1` (stereo unspecified), the cytotoxicity at 10 µM is -1.96%.
Then `CN(C)c1nc(N)nc(CN2CCCC(c3ccccc3)CC2)n1` (stereo unspecified), with 5.47%.
Then `O=C(c1ccc(C(F)(F)F)cc1)N1C[C@@H](CN2CCCCC2)[C@@H](CO)C1`, with 0.313%; and `Cn1ncc(NC(=O)c2noc3c2CCCC3)c1C(N)=O`, with 5.8%; and `Cc1ccc(CNC(=O)NC2CCN(CC(F)F)CC2)cc1`, with -6.25%.
For `CCn1ncc(Nc2[nH]cnc3nc(C)nc2-3)c1C`, the cytotoxicity at 10 µM was found to be 3.26%.
Regarding `Cc1ncsc1C(=O)Nc1cccc(OCC(F)F)n1`, the cytotoxicity at 10 µM is -1.4%.
Then `CCN(CC)Cc1ccc(C(=O)N2CCCC2Cn2cccn2)cc1` (stereo unspecified), with -10.7%.
Take `O[C@H]1[C@H](n2cc(-c3ccccc3)nn2)c2ccccc2C12CCNCC2`: the cytotoxicity at 10 µM amounted to 7.62%.
Then `O=C(C1CCC1)N1CCN(Cc2ccccc2F)[C@H]2CS(=O)(=O)C[C@H]21`, with 0.15%.
Then `Cc1occc1C(=O)N1CCO[C@H]2[C@H](OCc3ccccn3)CC[C@@H]21`, with -104%.
Then `CCN1CCN(Cc2nc(CC(C)C)no2)CC1`, with -23%; and `CCN(Cc1ccc2c(c1)OCCO2)C(=O)NCc1csc(C)n1`, with -5.16%.
Regarding `COCC(C)N(C)C(=O)CCc1c(C)nc2c(C#N)cnn2c1C` (stereo unspecified), the cytotoxicity at 10 µM is -43.3%.
To `CC(C)(CO)CCCNC(=O)NC1(C)Cc2ccccc2C1` belongs -1%; to `COCC(O)CN(C)C(=O)NC1CCN(S(C)(=O)=O)CC1` (stereo unspecified), -0.778%.
As for `Cc1ncnc(N2CCN(C(=O)C3CC4(CCNCC4)CN3)CC2)c1C` (stereo unspecified), the cytotoxicity at 10 µM is -14.7%.
Then `O=C(O)C1(Oc2ccc3c(c2)OCO3)CCN(C2CCOCC2)CC1`, with -13.3%; and `Cc1nc(N2CCCC2)ncc1-c1cc(O)nc(N2CCCCC2)n1`, with 10.7%.
Regarding `Cc1cc(NC(=O)Cn2ncc(Br)c2C)no1`, the cytotoxicity at 10 µM was 4.12%.
To `O=C(CN1CCCC1c1nc(Cc2ccc(F)cc2)no1)NC1CC1` (stereo unspecified) belongs 20.6%; to `CCc1nc(C(=O)N2CC(C)CN(C)c3ccccc32)c[nH]1` (stereo unspecified), -3.47%.
For the compound `CC(Cn1cc(Br)cn1)C(=O)Nc1ccc(Cl)cn1` (stereo unspecified), the cytotoxicity at 10 µM came out at 34%.
Then `Cc1ccc(CNC(=O)c2nc3c(o2)CN(c2ncccn2)C3)o1`, with -5.58%; and `COc1ccc2c(c1)CN(Cc1nc3ccsc3c(=O)[nH]1)CC2`, with -4.64%; and `CCc1ccc(NS(=O)(=O)c2cc3c(c(C(=O)O)c2)OCCO3)cc1`, with -13.9%.
As for `CCSc1cccc(NCc2cccnc2)c1`, the cytotoxicity at 10 µM was 0.14%.
Then `Cn1cc(CN2CCCC3(CCN(C(=O)c4ccccn4)C3)C2)cn1` (stereo unspecified), with -66.9%; and `Cc1ccccc1NC(=O)NCCn1nc(C(F)(F)F)n(C)c1=O`, with -1.68%.
To `CCCN1C[C@@H]2CC[C@H]1CN(Cc1ccc(Cn3cccn3)cc1)C2` belongs -4.87%.
With `COc1ccc(Br)cc1CCC(=O)N1CCCC1`, the cytotoxicity at 10 µM is -4.2%.
To `CCN(CC)C(=O)c1nnsc1-c1ccc(C)cc1` belongs 3.14%; to `CCn1cc(NC(=O)Nc2ccc3c(c2)OCCO3)cn1`, -1.04%.
On to `COc1ccc(C)cc1C(C(=O)O)N1CCN(Cc2ccccn2)CC1` (stereo unspecified), for which the cytotoxicity at 10 µM came to 4.4%.
With `Cn1cc2c(n1)C(CNCC1CCOCC1)OCC2` (stereo unspecified), the cytotoxicity at 10 µM stood at 6.86%.
On to `CN(C)c1nccc(N(C)C2CCN(CC3CCOC3)CC2)n1` (stereo unspecified), for which the cytotoxicity at 10 µM was -18.9%.
On to `CCS(=O)(=O)N1CCC2(CCCN(c3ncc(F)cn3)C2)C1` (stereo unspecified), for which the cytotoxicity at 10 µM was found to be 10.3%.
As to `CCn1cc(CN2CCN(C(=O)c3cc(C)c(C)s3)CC2)c(C)n1`, the cytotoxicity at 10 µM is 2.07%.
Then `OC(CN1CCC(c2ccn[nH]2)CC1)c1ccccc1F` (stereo unspecified), with -25.5%.
In the case of `Cc1cc(C)n(C2=NC(NCCCO)c3c(sc4c3CCCC4)N2)n1` (stereo unspecified), the cytotoxicity at 10 µM came to 14%.
Consider `N#CC(NC(=O)CCC1CCC1)c1cnn(-c2ccccc2)c1` (stereo unspecified), for which the cytotoxicity at 10 µM is -2.65%.
For `COC(=O)CNC(=O)c1ccn(-c2ccc(Cl)c(Cl)c2)n1`, the cytotoxicity at 10 µM is -8.77%.
On to `Cc1ccc(C(=O)Nc2cn[nH]c2)cn1`, for which the cytotoxicity at 10 µM is -6.1%.
Regarding `CS(=O)(=O)c1snnc1C1CCN(Cc2ccncc2)CC1`, the cytotoxicity at 10 µM turned out to be 2.31%.
To `Cc1ccc(CN2CC(O)CN(C(=O)OCC(C)C)CC2=O)cc1` (stereo unspecified) belongs -3.09%; to `COc1ccc(OC)c2c(C)cc(N(CCO)CCO)nc12`, -114%.
Then `c1ccc(-c2ncc(CN3CCCCC3CCn3cccn3)cn2)nc1` (stereo unspecified), with -3.34%; and `CC(C(=O)N1CCc2sccc2C1)N1CCCN(C2CC2)CC1` (stereo unspecified), with 3.86%; and `CC(O)CN1CCN(C(=O)c2ccn(-c3ccc(F)cc3)n2)CC1` (stereo unspecified), with -6.11%.
For the compound `CN1CCCC(C(=O)N2CCC(Oc3ncccn3)CC2)C1` (stereo unspecified), the cytotoxicity at 10 µM was -5.2%.
To `Cc1cc(F)cc(S(=O)(=O)NCCCN2CCC(O)CC2)c1` belongs -20.1%.
Turning to `CCC1CCCN(CC(=O)Nc2oc(C)c3c(C)n[nH]c(=O)c23)C1` (stereo unspecified), the cytotoxicity at 10 µM is -3.66%.
`CNc1nc(C)c(C(=O)N2C[C@@H]3CC[C@H]2CN(c2cnccn2)C3)s1`: the cytotoxicity at 10 µM stood at 13.6%.
To `COc1ccc(/C=C/CN2CCN(c3ncccc3C(N)=O)CC2)cc1` belongs -8.88%.

(Values after ChEMBL document CHEMBL4513216, “Probing the Open Global Health Chemical Diversity Library for Multistage-Active Starting Points for Next-Generation Antimalarials” (ACS Infect Dis, 2020).)
